Reference: ChEMBL document CHEMBL1909630, “Azaxanthene based selective glucocorticoid receptor modulators: design, synthesis, and pharmacological evaluation of (S)-4-(5-(1-((1,3,4-thiadiazol-2-yl)amino)-2-methyl-1-oxopropan-2-yl)-5H-chromeno[2,3-b]pyridin-2-yl)-2-fluoro-N,N-dimethylbenzamide (BMS-776532) and its methylene homologue …” (J Med Chem, 2011)

Columns and labels:
Glucocorticoid receptor [1] = target: T1, Glucocorticoid receptor (Homo sapiens, UniProt P04150); assay: Displacement of GS-red from glucocorticoid receptor by fluorescence polarization assay
T1 sequence (P04150 whole entry): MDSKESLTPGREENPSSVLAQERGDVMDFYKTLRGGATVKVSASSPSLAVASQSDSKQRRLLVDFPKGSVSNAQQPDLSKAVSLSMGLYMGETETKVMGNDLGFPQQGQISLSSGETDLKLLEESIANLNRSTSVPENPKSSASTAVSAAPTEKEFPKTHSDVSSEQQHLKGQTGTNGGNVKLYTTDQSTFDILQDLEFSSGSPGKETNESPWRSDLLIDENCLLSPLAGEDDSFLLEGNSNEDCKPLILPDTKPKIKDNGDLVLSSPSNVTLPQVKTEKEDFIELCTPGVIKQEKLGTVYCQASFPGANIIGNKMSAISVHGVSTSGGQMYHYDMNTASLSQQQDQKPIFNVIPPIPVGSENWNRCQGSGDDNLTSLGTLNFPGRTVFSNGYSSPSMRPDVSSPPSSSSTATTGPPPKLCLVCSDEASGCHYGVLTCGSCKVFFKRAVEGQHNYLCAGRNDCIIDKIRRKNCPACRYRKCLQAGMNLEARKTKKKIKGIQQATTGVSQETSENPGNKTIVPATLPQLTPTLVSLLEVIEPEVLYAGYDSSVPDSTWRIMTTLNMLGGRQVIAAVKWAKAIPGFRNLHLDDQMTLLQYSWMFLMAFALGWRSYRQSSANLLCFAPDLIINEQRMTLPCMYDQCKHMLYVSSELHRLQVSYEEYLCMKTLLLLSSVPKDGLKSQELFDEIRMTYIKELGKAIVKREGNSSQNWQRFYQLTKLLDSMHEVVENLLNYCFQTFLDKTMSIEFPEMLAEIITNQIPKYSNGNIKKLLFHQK

Progesterone receptor = target: T2, Progesterone receptor (Homo sapiens, UniProt P06401); assay: Displacement of fluorescently labeled ligand from progesterone receptor by fluorescence polarization assay
T2 sequence (P06401 whole entry): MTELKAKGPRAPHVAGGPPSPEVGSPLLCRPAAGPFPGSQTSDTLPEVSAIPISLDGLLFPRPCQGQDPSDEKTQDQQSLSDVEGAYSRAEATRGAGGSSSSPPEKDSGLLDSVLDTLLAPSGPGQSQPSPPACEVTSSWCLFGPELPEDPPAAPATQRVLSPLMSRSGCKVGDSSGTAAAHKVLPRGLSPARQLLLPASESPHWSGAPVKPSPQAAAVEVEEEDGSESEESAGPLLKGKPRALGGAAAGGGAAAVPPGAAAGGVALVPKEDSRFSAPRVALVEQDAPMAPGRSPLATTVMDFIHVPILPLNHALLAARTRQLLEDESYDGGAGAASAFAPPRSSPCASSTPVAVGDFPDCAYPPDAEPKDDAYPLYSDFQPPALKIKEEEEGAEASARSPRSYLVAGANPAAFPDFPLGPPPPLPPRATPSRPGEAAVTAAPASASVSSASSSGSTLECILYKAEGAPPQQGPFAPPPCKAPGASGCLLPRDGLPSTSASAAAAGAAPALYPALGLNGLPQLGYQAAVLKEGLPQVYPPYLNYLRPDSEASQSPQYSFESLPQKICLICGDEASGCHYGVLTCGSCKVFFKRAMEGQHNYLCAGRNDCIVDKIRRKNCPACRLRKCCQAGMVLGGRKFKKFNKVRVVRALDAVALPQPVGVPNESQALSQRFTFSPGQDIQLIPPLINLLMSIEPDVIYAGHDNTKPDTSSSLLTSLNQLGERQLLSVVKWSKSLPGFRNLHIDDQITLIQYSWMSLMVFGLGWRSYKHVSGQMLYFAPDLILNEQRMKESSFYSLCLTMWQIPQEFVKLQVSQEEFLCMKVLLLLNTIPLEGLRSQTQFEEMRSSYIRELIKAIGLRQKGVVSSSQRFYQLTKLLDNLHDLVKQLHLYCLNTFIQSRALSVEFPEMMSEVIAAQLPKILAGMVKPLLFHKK

Glucocorticoid receptor [2] = target: T1, Glucocorticoid receptor; assay: Transrepression activity at glucocorticoid receptor alpha in phorbol myristate acetate-stimulated human A549 cells assessed as inhibition of AP1 response element by luciferase reporter gene assay; format: cell-based
Glucocorticoid receptor [3] = target: T1, Glucocorticoid receptor; assay: Transactivation activity at GR-alpha in human NP1 Hela cells assessed as induction of GAL4-DBD after 20 hrs by luciferase reporter gene assay; format: cell-based
Glucocorticoid receptor [4] = target: T1, Glucocorticoid receptor; assay: Transactivation activity at glucocorticoid receptor alpha human 13D3/Huh7 cells assessed as induction of TAT activity after 4 hrs by spectrophotometry; format: cell-based, Huh-7
Glucocorticoid receptor [5] = target: T1, Glucocorticoid receptor; assay: Transactivation activity at GR-alpha in human NP1 Hela cells assessed as inhibition of GAL4-DBD after 20 hrs by luciferase reporter gene assay; format: cell-based
Androgen receptor = target: T3, Androgen receptor (Homo sapiens, UniProt P10275); assay: Displacement of fluorescently labeled ligand from androgen receptor by fluorescence polarization assay
T3 sequence (P10275 whole entry): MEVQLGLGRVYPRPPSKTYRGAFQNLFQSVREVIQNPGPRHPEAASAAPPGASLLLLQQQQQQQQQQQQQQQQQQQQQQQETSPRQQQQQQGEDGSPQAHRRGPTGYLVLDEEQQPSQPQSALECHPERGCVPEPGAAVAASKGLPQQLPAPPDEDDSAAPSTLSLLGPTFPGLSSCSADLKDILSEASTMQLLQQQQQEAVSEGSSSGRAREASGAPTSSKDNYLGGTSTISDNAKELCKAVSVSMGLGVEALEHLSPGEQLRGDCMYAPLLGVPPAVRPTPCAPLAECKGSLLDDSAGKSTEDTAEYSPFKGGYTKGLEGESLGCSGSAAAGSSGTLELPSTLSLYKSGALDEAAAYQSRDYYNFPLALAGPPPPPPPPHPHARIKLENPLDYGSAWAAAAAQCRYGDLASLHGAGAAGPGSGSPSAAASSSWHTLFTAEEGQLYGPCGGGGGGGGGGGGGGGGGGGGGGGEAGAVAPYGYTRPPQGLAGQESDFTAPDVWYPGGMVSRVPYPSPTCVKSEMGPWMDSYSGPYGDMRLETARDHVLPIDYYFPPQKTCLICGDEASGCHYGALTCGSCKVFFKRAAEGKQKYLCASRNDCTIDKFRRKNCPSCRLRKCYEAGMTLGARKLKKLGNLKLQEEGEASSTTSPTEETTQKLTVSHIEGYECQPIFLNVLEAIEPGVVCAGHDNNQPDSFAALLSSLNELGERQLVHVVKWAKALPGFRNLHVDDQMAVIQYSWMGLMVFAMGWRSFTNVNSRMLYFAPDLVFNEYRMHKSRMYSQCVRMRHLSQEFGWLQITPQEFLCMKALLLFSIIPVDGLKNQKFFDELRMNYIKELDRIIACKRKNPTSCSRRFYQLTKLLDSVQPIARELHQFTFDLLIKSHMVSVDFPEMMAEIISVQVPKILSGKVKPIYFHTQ
Method in brief: (§1)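 Binding was measured by fluorescence polarization competition between compound and a fluorescent ligand for full-length receptor or ligand-binding domain. Values are means of at least two experiments.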

Glucocorticoid receptor [6] = target: T1, Glucocorticoid receptor; assay: Transrepression activity at glucocorticoid receptor alpha in IL-1beta-stimulated human A549 cells assessed as inhibition of NFkappaB-dependent E-selectin transcription by luciferase reporter gene assay; format: cell-based
Blood [7] = assay: Antiinflammatory activity in human whole blood assessed as inhibition of LPS-induced TNFalpha production after overnight incubation by ELISA; format: functional, tissue-based
Method in brief: (§2)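 Whole blood from two donors per experiment was collected into ACD-A. Compounds were added and the blood was incubated about 20 h at 37 °C under 5% CO2. Blood was then stimulated for 5 h with LPS (final 100 ng/mL, for TNFα) or IL-1β (final 10 ng/mL, for IL-8). Plasma TNFα or IL-8 was measured by ELISA. Efficacy was expressed as % of dexamethasone, and values are means of at least two experiments.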

Blood [8] = assay: Antiinflammatory activity in human whole blood assessed as inhibition of LPS-induced TNFalpha production after overnight incubation by ELISA relative to Dexamethasone; format: functional; method in brief: as §2
Blood [9] = assay: Antiinflammatory activity in human whole blood assessed as inhibition of TNF-alpha-induced IL-8 production after overnight incubation by ELISA; format: functional, tissue-based
Blood [10] = assay: Antiinflammatory activity in human whole blood assessed as inhibition of TNF-alpha-induced IL-8 production after overnight incubation by ELISA relative to dexamethasone; format: functional
Blood [11] = assay: Antiinflammatory activity in human whole blood assessed as inhibition of IL-1beta-induced IL-8 production after overnight incubation by ELISA; format: functional, tissue-based; method in brief: as §2
Blood [12] = assay: Antiinflammatory activity in human whole blood assessed as inhibition of IL-1beta-induced IL-8 production after overnight incubation by ELISA relative to Dexamethasone; format: functional; method in brief: as §2
Estrogen receptor = target: T4, Estrogen receptor (Homo sapiens, UniProt P03372); assay: Displacement of fluorescently labeled ligand from ERalpha receptor by fluorescence polarization assay; method in brief: as §1
T4 sequence (P03372 whole entry): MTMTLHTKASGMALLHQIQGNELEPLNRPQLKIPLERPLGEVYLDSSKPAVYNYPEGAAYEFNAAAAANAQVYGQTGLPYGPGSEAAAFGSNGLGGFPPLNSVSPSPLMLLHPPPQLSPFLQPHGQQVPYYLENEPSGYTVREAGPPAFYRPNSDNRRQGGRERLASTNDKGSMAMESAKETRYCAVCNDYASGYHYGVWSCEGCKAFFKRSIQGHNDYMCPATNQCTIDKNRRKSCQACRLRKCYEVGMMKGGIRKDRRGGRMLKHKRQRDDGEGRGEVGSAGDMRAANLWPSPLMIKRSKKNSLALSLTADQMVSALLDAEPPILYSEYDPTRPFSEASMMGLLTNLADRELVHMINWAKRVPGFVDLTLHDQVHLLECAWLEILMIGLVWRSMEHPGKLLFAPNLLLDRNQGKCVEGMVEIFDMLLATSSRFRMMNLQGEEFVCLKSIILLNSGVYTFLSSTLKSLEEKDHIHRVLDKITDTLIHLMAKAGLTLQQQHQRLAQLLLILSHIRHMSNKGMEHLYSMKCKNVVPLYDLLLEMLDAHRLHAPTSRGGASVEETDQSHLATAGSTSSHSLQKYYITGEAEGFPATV

[13] = target: T5, Mineralocorticoid receptor (Homo sapiens, UniProt P08235); assay: Agonist activity at human mineralocorticoid receptor expressed in human A549 cells by fluorescence polarization assay; format: functional, cell-based
T5 sequence (P08235 whole entry): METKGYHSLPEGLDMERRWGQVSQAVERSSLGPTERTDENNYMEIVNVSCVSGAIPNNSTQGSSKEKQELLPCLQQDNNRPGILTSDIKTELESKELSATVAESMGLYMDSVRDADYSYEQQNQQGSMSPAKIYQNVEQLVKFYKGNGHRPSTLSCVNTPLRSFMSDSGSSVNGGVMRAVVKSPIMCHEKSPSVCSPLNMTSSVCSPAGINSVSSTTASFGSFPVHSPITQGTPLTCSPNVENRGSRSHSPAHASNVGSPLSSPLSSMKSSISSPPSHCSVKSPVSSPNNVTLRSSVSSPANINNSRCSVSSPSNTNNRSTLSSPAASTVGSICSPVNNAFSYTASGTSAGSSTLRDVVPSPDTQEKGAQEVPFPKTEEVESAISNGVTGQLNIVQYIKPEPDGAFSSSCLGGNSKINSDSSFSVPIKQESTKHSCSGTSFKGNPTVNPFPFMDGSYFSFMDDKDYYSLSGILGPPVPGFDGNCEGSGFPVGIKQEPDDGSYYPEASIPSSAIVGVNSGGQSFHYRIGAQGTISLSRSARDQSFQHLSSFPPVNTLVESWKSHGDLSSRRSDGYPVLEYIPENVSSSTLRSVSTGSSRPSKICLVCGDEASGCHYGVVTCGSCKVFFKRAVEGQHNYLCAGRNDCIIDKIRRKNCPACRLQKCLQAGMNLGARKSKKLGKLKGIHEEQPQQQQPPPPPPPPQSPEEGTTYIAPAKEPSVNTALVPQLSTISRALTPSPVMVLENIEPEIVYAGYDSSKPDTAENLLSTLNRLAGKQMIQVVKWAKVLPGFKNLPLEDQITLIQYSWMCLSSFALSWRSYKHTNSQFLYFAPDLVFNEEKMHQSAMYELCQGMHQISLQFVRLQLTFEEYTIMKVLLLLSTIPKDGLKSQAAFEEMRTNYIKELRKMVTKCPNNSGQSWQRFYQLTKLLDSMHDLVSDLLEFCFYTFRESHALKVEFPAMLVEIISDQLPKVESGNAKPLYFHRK

Row | Ki (Glucocorticoid receptor [1]) [nM] | Ki (Progesterone receptor) [nM] | EC50 (Glucocorticoid receptor [2]) [nM] | EC50 (Glucocorticoid receptor [3]) [nM] | EC50 (Glucocorticoid receptor [4]) [nM] | EC50 (Glucocorticoid receptor [5]) [nM] | Ki (Androgen receptor) [nM] | EC50 (Glucocorticoid receptor [6]) [nM] | EC50 (Blood [7]) [nM] | EC50 (Blood [9]) [nM] | EC50 (Blood [11]) [nM] | Ki (Estrogen receptor) [nM] | EC50 [13] [nM] | SMILES | Imax (Blood [8]) [%] | Imax (Blood [10]) [%] | Imax (Blood [12]) [%]
1 | 1.6 | 310 | 18.1 | 135 | 107 | 77 |  |  |  |  |  |  |  | CC(C)Oc1ccc(-c2ccc3c(n2)Oc2ccccc2[C@H]3C(C)(C)C(=O)Nc2nncs2)cc1 |  |  | 
2 | 2.4 | 285 | 15.1 | 126 | 823 | 36 | > 5000 | 29.7 |  |  |  |  |  | CCCc1ccc(-c2ccc3c(n2)Oc2ccccc2[C@H]3C(C)(C)C(=O)Nc2nncs2)cc1 |  |  | 
3 | 2.53 |  | 37.9 | 192 | 1990 | 99.3 |  | 20.6 | 4020 | 3070 | 2490 |  |  | CC(C)(C(=O)Nc1nncs1)[C@H]1c2ccccc2Oc2nc(-c3ccc(C(=O)N4CCC(F)(F)C4)c(F)c3)ccc21 | 78 | 67 | 81
4 | 1.74 | 1230 | 12.2 | 89 | 22.7 | 42.7 |  | 4.6 |  |  |  | > 75000 | > 5000 | CN(C)C(=O)c1ccc(-c2ccc3c(n2)Oc2ccccc2[C@@H]3C(C)(C)C(=O)Nc2nncs2)cc1 |  |  | 
5 | 3.9 |  | 47 | 496 | 876 | 162 |  | 73 | > 5000 | > 20000 | > 20000 |  |  | CC(C)Oc1ccc(-c2ccc3c(n2)Oc2ccccc2[C@@H]3C(C)(C)C(=O)Nc2nncs2)cc1F | 49 | 12 | 7
